This note sets out measurements from ChEMBL document CHEMBL5715941, “AZD1152, a selective inhibitor of Aurora B kinase, inhibits human tumor xenograft growth by inducing apoptosis” (Clin Cancer Res, 2007).

Each structure is given as a SMILES string.

Series [1] deals with HL-60. In words: Antitumor activity against human HL-60 cells xenografted in immunodeficient athymic mouse assessed as inhibition of tumor growth at 45 mg/kg, iv administered twice daily for 5 days relative to control. The series is classed as functional. Conditions: HL-60, 120 h, time 5 day. For orientation: In xenograft studies the graft and the host belong to different species.

Series [2] in a line: Toxicity in athymic nude rat xenografted with human SW620 cells assessed as maximal body weight loss at 25 mg/kg/day, iv for 24 h following 4 days. The note with it: in vivo, 96 h, time 4 day. Type of series: organism-based, SW-620. Summed up:
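Male nude rats bearing SW620 xenografts received vehicle or AZD1152 at 25 mg/kg/d i.v. once daily for 4 consecutive days. Body weight was tracked, with maximal loss taken relative to vehicle-treated animals.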

For series [3], the system named is HL-60. As to the kind of experiment: Antitumor activity against human HL-60 cells xenografted in immunodeficient athymic mouse assessed as inhibition of tumor growth at 75 mg/kg, ip administered twice daily for 13 days relative to control. Type of series: functional, organism-based. The note with it: time 13.0 day.

Usually inhibition in vivo stands for the share of the control response that was lost under treatment. On to `CCc1cccc(CC)c1NC(=O)N1Cc2[nH]nc(NC(=O)c3ccc(N4CCN(C)CC4)cc3)c2C1` [PHA-680632], for which the inhibition in vivo at 45 mg/kg in the series with HL-60 [1] was found to be 85%.
Take `CCN(CCCOc1ccc2c(Nc3cc(CC(=O)Nc4cccc(F)c4)n[nH]3)ncnc2c1)CCOP(=O)(O)O` [BARASERTIB]: the Activity in series [2] came out at 5%.
Broadly, the inhibition is how much of the control response was suppressed. As for `Cc1cc(Nc2cc(N3CCN(C)CC3)nc(Sc3ccc(NC(=O)C4CC4)cc3)n2)n[nH]1`, the inhibition in the series on HL-60 [3] amounted to 98%.
